Laboratory results reported in ChEMBL document CHEMBL1126044, “Affinity of human growth hormone-releasing factor (1-29)NH2 analogues for GRF binding sites in rat adenopituitary” (J Med Chem, 1992).
Square brackets hold non-standard residues; d marks the D form. Peptide text beside a SMILES is read from it. Aoc = NCCCCCCCC(=O)O

Assays:
[1] = molecular target: T1, Growth hormone-releasing hormone receptor (Rattus norvegicus, UniProt Q02644); assay: Compound was tested to Inhibit [125I]-Growth hormone-releasing factor in rat adenopituitary homogenates
T1 sequence (Q02644 whole entry): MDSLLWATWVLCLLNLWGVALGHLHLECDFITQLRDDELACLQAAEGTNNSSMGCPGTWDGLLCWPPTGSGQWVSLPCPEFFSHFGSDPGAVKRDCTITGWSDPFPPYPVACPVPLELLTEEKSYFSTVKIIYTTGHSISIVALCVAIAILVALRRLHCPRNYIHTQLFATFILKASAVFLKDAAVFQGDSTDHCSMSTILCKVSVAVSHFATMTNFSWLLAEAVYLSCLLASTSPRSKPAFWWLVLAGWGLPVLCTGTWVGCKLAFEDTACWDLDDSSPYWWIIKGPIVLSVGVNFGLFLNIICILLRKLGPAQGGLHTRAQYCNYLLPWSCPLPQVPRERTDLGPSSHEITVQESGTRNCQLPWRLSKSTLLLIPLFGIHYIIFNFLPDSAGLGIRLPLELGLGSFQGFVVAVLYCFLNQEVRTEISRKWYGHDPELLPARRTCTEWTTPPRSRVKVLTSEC
Method in brief: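 Anterior pituitaries from 2-month-old male Sprague-Dawley rats homogenized in ice-cold 50 mM Tris-HCl pH 7.4 with 5 mM MgCl2, 5 mM EDTA. Homogenate (70–75 µg protein) incubated with 35–50 pM [125I-Tyr10]hGRF(1-44)NH2 and peptide at 0–1000 nM in Tris-HCl buffer pH 7.4 with 5 mM EDTA, 5 mM MgCl2, 0.42% BSA, 60 min at 23 °C. Nonspecific binding defined with 2.4 µM rGRF(1-29)NH2. Bound fraction separated by centrifugation and gamma-counted. IC50 fitted with LIGAND. Mean ± SEM of three experiments, each in duplicate or triplicate.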

[2] = molecular target: T2, Growth hormone-releasing hormone receptor (Rattus norvegicus) (UniProt Q02644); assay: Relative affinity compared to hGRF(1-29)NH2; assay type: functional
T2 sequence (whole entry): T1 sequence (Q02644 whole entry)
Method in brief: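 Radioligand competition in rat anterior pituitary homogenate using [125I-Tyr10]hGRF(1-44)NH2 at 35–50 pM and peptides at 0–1000 nM, 60 min at 23 °C. Relative affinity is the binding IC50 expressed as a percentage relative to hGRF(1-29)NH2.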

Row | Compound | IC50 [1] | Activity [2]
1 | H-YADAIFTNSYRKVLGQLSARLLQDIMSR-NH2 | > 1000 nM | 
2 | H-YADAIFTNSYRKVLGQLSARKLLQIMSR-NH2 [listing 1 of 2 here] |  | 33%
3 | CC[C@H](C)[C@H](NC(=O)[C@H](C)NC(=O)[C@H](CC(=O)O)NC(=O)[C@H](C)NC(=O)[C@H](Cc1ccc(O)cc1)NC(=O)CCCN)C(=O)N[C@@H](Cc1ccccc1)C(=O)N[C@H](C(=O)N[C@@H](CC(N)=O)C(=O)N[C@@H](CO)C(=O)N[C@@H](Cc1ccc(O)cc1)C(=O)N[C@@H](CCCN=C(N)N)C(=O)N[C@@H](CCCCN)C(=O)N[C@H](C(=O)N[C@@H](CC(C)C)C(=O)NCC(=O)N[C@@H](CCC(N)=O)C(=O)N[C@@H](CC(C)C)C(=O)N[C@@H](CO)C(=O)N[C@@H](C)C(=O)N[C@@H](CCCN=C(N)N)C(=O)N[C@@H](CCCCN)C(=O)N[C@@H](CC(C)C)C(=O)N[C@@H](CC(C)C)C(=O)N[C@@H](CCC(N)=O)C(=O)N[C@@H](CC(=O)O)C(=O)N[C@H](C(=O)N[C@@H](CCSC)C(=O)N[C@@H](CO)C(=O)N[C@@H](CCCN=C(N)N)C(N)=O)[C@@H](C)CC)C(C)C)[C@@H](C)O |  | 41%
4 | CC[C@H](C)[C@H](NC(=O)[C@H](C)NC(=O)[C@H](CC(=O)O)NC(=O)[C@H](C)NC(=O)[C@@H](N)Cc1ccc(O)cc1)C(=O)N[C@@H](Cc1ccccc1)C(=O)N[C@H](C(=O)N[C@@H](CC(N)=O)C(=O)N[C@@H](CO)C(=O)N[C@@H](Cc1ccc(O)cc1)C(=O)N[C@@H](CCCN=C(N)N)C(=O)N[C@@H](CCCCN)C(=O)NCCCCCCCC(=O)N[C@@H](CCC(N)=O)C(=O)N[C@@H](CC(C)C)C(=O)N[C@@H](CO)C(=O)N[C@@H](C)C(=O)N[C@@H](CCCN=C(N)N)C(=O)N[C@@H](CCCCN)C(=O)N[C@@H](CC(C)C)C(=O)N[C@@H](CC(C)C)C(=O)N[C@@H](CCC(N)=O)C(=O)N[C@@H](CC(=O)O)C(=O)N[C@H](C(=O)N[C@@H](CCSC)C(=O)N[C@@H](CO)C(=O)N[C@@H](CCCN=C(N)N)C(N)=O)[C@@H](C)CC)[C@@H](C)O (H-YADAIFTNSYRK[Aoc]QLSARKLLQDIMSR-NH2) | > 1000 nM | 
5 | CC[C@H](C)[C@H](NC(=O)[C@H](C)NC(=O)[C@H](CC(=O)O)NC(=O)[C@H](C)NC(=O)[C@@H](N)Cc1ccc(O)cc1)C(=O)N[C@@H](Cc1ccccc1)C(=O)N[C@H](C(=O)N[C@@H](CC(N)=O)C(=O)N[C@@H](CO)C(=O)N[C@@H](Cc1ccc(O)cc1)C(=O)N[C@@H](CCCNC(=N)N)C(=O)N[C@@H](CCCCN)C(=O)N[C@H](C(=O)N[C@@H](CC(C)C)C(=O)NCC(=O)N[C@@H](CCC(N)=O)C(=O)N[C@@H](CC(C)C)C(=O)N[C@@H](CO)C(=O)NCCCCCCCC(=O)N[C@@H](CC(C)C)C(=O)N[C@@H](CC(C)C)C(=O)N[C@@H](CCC(N)=O)C(=O)N[C@@H](CC(=O)O)C(=O)N[C@H](C(=O)N[C@@H](CCSC)C(=O)N[C@@H](CO)C(=O)N[C@@H](CCCNC(=N)N)C(N)=O)[C@@H](C)CC)C(C)C)[C@@H](C)O (H-YADAIFTNSYRKVLGQLS[Aoc]LLQDIMSR-NH2) | > 1000 nM | 
6 | CC[C@H](C)[C@H](NC(=O)[C@H](C)NC(=O)[C@H](CC(=O)O)NC(=O)[C@H](C)NC(=O)[C@@H](N)Cc1ccc(O)cc1)C(=O)N[C@@H](Cc1ccccc1)C(=O)N[C@H](C(=O)N[C@@H](CC(N)=O)C(=O)N[C@@H](CO)C(=O)N[C@@H](Cc1ccc(O)cc1)C(=O)N[C@@H](CCCNC(=N)N)C(=O)N[C@@H](CCCCN)C(=O)N[C@H](C(=O)N[C@@H](CC(C)C)C(=O)NCC(=O)NCCCCCCCC(=O)N[C@@H](C)C(=O)N[C@@H](CCCNC(=N)N)C(=O)N[C@@H](CCCCN)C(=O)N[C@@H](CC(C)C)C(=O)N[C@@H](CC(C)C)C(=O)N[C@@H](CCC(N)=O)C(=O)N[C@@H](CC(=O)O)C(=O)N[C@H](C(=O)N[C@@H](CCSC)C(=O)N[C@@H](CO)C(=O)N[C@@H](CCCNC(=N)N)C(N)=O)[C@@H](C)CC)C(C)C)[C@@H](C)O (H-YADAIFTNSYRKVLG[Aoc]ARKLLQDIMSR-NH2) | > 1000 nM | 
7 | H-ADAIFTNSYRKVLAQLSARKLLQDIMSR-NH2 [listing 1 of 2 here] |  | 1.5%
8 | H-YADAIFTNSYRKVLGQLSARKLLQDISR-NH2 [listing 2 of 2 here] |  | 62%
9 | H-YADAIFTNSYRKVLGQLSALLQDIMSR-NH2 | > 1000 nM | 

Other lines, results leading:

Row | IC50 [1] | Activity [2] | Compound
10 | 5.6 nM |  | CC[C@H](C)[C@H](NC(=O)[C@H](C)NC(=O)[C@H](CC(=O)O)NC(=O)[C@H](C)NC(=O)[C@@H](N)Cc1ccc(O)cc1)C(=O)N[C@@H](Cc1ccccc1)C(=O)N[C@H](C(=O)N[C@@H](CC(N)=O)C(=O)N[C@@H](CO)C(=O)N[C@@H](Cc1ccc(O)cc1)C(=O)N[C@@H](CCCNC(=N)N)C(=O)N[C@@H](CCCCN)C(=O)N[C@H](C(=O)N[C@@H](CC(C)C)C(=O)NCC(=O)N[C@@H](CCC(N)=O)C(=O)N[C@@H](CC(C)C)C(=O)N[C@@H](CO)C(=O)N[C@@H](C)C(=O)N[C@@H](CCCNC(=N)N)C(=O)N[C@@H](CCCCN)C(=O)N[C@@H](CC(C)C)C(=O)N[C@@H](CC(C)C)C(=O)N[C@@H](CCC(N)=O)C(=O)N[C@@H](CC(=O)O)C(=O)N[C@H](C(=O)N[C@@H](CCSC)C(=O)N[C@@H](CO)C(=O)N[C@@H](CCCNC(=N)N)C(N)=O)[C@@H](C)CC)C(C)C)[C@@H](C)O
11 | 120 nM |  | H-YADAIFTNSYRKVLGQLSARKLLQDIR-NH2
12 | 45.2 nM |  | H-YADAIFTNSYRKVLGQLSARKLLDIMSR-NH2
13 | 44.2 nM |  | H-ADAIFTSSYRRILGQLYARKLLHEIMNR-NH2
14 | 13.7 nM |  | CC[C@H](C)[C@H](NC(=O)[C@H](C)NC(=O)[C@H](CC(=O)O)NC(=O)[C@H](C)NC(=O)[C@H](Cc1ccc(O)cc1)NC(=O)CCCN)C(=O)N[C@@H](Cc1ccccc1)C(=O)N[C@H](C(=O)N[C@@H](CC(N)=O)C(=O)N[C@@H](CO)C(=O)N[C@@H](Cc1ccc(O)cc1)C(=O)N[C@@H](CCCNC(=N)N)C(=O)N[C@@H](CCCCN)C(=O)N[C@H](C(=O)N[C@@H](CC(C)C)C(=O)NCC(=O)N[C@@H](CCC(N)=O)C(=O)N[C@@H](CC(C)C)C(=O)N[C@@H](CO)C(=O)N[C@@H](C)C(=O)N[C@@H](CCCNC(=N)N)C(=O)N[C@@H](CCCCN)C(=O)N[C@@H](CC(C)C)C(=O)N[C@@H](CC(C)C)C(=O)N[C@@H](CCC(N)=O)C(=O)N[C@@H](CC(=O)O)C(=O)N[C@H](C(=O)N[C@@H](CCSC)C(=O)N[C@@H](CO)C(=O)N[C@@H](CCCNC(=N)N)C(N)=O)[C@@H](C)CC)C(C)C)[C@@H](C)O
15 | 377 nM |  | H-ADAIFTNSYRKVLAQLSARKLLQDIMSR-NH2 [listing 2 of 2 here]
16 | 6.6 nM |  | CC[C@H](C)[C@H](NC(=O)[C@H](C)NC(=O)[C@H](CC(=O)O)NC(=O)[C@H](C)NC(=O)[C@H](Cc1ccc(O)cc1)NC(=O)CCCCCN)C(=O)N[C@@H](Cc1ccccc1)C(=O)N[C@H](C(=O)N[C@@H](CC(N)=O)C(=O)N[C@@H](CO)C(=O)N[C@@H](Cc1ccc(O)cc1)C(=O)N[C@@H](CCCNC(=N)N)C(=O)N[C@@H](CCCCN)C(=O)N[C@H](C(=O)N[C@@H](CC(C)C)C(=O)NCC(=O)N[C@@H](CCC(N)=O)C(=O)N[C@@H](CC(C)C)C(=O)N[C@@H](CO)C(=O)N[C@@H](C)C(=O)N[C@@H](CCCNC(=N)N)C(=O)N[C@@H](CCCCN)C(=O)N[C@@H](CC(C)C)C(=O)N[C@@H](CC(C)C)C(=O)N[C@@H](CCC(N)=O)C(=O)N[C@@H](CC(=O)O)C(=O)N[C@H](C(=O)N[C@@H](CCSC)C(=O)N[C@@H](CO)C(=O)N[C@@H](CCCNC(=N)N)C(N)=O)[C@@H](C)CC)C(C)C)[C@@H](C)O
17 | 7.2 nM |  | H-YADAIFTNSYRKVLGQLSARKLLQDIMR-NH2
18 | 9.5 nM |  | H-YADAIFTNSYRKVLGQLSARKLLQDISR-NH2 [listing 1 of 2 here]
19 | 17.6 nM |  | CC[C@H](C)[C@H](NC(=O)[C@H](C)NC(=O)[C@H](CC(=O)O)NC(=O)[C@H](C)NC(=O)[C@H](Cc1ccc(O)cc1)NC(C)=O)C(=O)N[C@@H](Cc1ccccc1)C(=O)N[C@H](C(=O)N[C@@H](CC(N)=O)C(=O)N[C@@H](CO)C(=O)N[C@@H](Cc1ccc(O)cc1)C(=O)N[C@@H](CCCNC(=N)N)C(=O)N[C@@H](CCCCN)C(=O)N[C@H](C(=O)N[C@@H](CC(C)C)C(=O)NCC(=O)N[C@@H](CCC(N)=O)C(=O)N[C@@H](CC(C)C)C(=O)N[C@@H](CO)C(=O)N[C@@H](C)C(=O)N[C@@H](CCCNC(=N)N)C(=O)N[C@@H](CCCCN)C(=O)N[C@@H](CC(C)C)C(=O)N[C@@H](CC(C)C)C(=O)N[C@@H](CCC(N)=O)C(=O)N[C@@H](CC(=O)O)C(=O)N[C@H](C(=O)N[C@@H](CCSC)C(=O)N[C@@H](CO)C(=O)N[C@@H](CCCNC(=N)N)C(N)=O)[C@@H](C)CC)C(C)C)[C@@H](C)O
20 | 95 nM |  | H-YADAIFTSYRKVLGQLSARKLLQDIMSR-NH2
21 | 16.9 nM |  | H-YADAIFTNSYRKVLGQLSARKLLQIMSR-NH2 [listing 2 of 2 here]
